pIC50: −log10 of the molar value. Activity calls are given as the source filed them. No cut-off for these calls is given here. Peptide text beside a SMILES is read from it. * marks the point of attachment. X1 = CCC(=C(c1ccc(OCCN2CCCCCC2)cc1)c1ccc(OCCN2CCCCCC2)cc1)c1cccc(C(=O)*)c1
How the values were obtained:
[1] = target: T1, Proteasome Macropain subunit MB1 (Homo sapiens, UniProt P28074); assay: Inhibition of chymotrypsin-like activity of human 20S proteasome using Suc-LLVY-MCA as substrate measured for 1 hr by fluorescence assay
T1 sequence (P28074 whole entry): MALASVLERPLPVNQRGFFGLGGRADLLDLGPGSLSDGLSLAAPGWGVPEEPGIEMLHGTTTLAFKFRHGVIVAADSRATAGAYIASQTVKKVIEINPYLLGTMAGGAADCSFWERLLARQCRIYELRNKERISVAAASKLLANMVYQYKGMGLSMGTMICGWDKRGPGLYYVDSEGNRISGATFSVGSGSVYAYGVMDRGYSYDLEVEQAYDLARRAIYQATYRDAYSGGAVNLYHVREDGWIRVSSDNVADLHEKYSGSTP
In short: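 Purified human 20S proteasome with 50 µM fluorogenic substrate in 25 mM HEPES pH 8.0, 0.5 mM EDTA, 0.03% SDS. Inhibitor range 0.1–10 µM, with the table footnote giving 0.5–8 µM. IC₅₀ from inhibition curves; n = 3.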

[2] = target: T1, Proteasome Macropain subunit MB1; assay: Inhibition of chymotrypsin-like activity of human 26S proteasome using Suc-LLVY-MCA as substrate measured for 1 hr by fluorescence assay
In short: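 Purified 26S proteasome with 50 µM fluorogenic substrate in 50 mM HEPES pH 7.5, 40 mM KCl, 5 mM MgCl₂, BSA, 0.5 mM ATP, 1 mM DTT. Inhibitor range 0.1–40 µM. AMC fluorescence monitored 1 h at 37 °C. IC₅₀ from inhibition curves; n = 3.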

KMS-11 [3] = assay: Cytotoxicity against human KMS11 cells at 10 uM by CellTiter-Glo assay; format: functional, cell-based; conditions: TDE = time-dependent effect
In short: (§1)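 Cells cultured with each compound at 10 µM, with viability followed over time by ATP assay. Mock-treated cells define 100%; values are means of three independent experiments.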

KMS-11 [4] = assay: Cytotoxicity against human KMS11 cells after 24 to 48 hrs by CellTiter-Glo assay; format: functional
In short: (§2)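 RPMI8226 or KMS-11 cells seeded in triplicate wells at 5 × 10² cells/well and exposed to 0.1–10 µM compound (DMSO) for 24 or 48 h. Survival read as cellular ATP level; Cyt₅₀ derived from concentration–survival curves.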

[5] = target: T1, Proteasome Macropain subunit MB1; assay: Inhibition of chymotrypsin-like activity of 26S proteasome in human KMS11 cells using […] as substrate after 24 to 48 hrs by luminescence-based assay; format: cell-based
In short: (§3)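 Intracellular proteasome assay. Cells seeded in triplicate at 5 × 10³ cells/well and incubated 24 or 48 h with 0.1–10 µM inhibitor, 0.5% final DMSO. Proteasome-Glo reagent with aminoluciferin-linked peptide substrates lyses the cells; luminescence read after 15 min. IC₅₀ taken from inhibition curves.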

[6] = target: T1, Proteasome Macropain subunit MB1; assay: Inhibition of chymotrypsin-like activity of 26S proteasome in human RPMI8226 cells using […] as substrate after 24 to 48 hrs by luminescence-based assay; format: cell-based; in short: as §3
RPMI-8226 [7] = assay: Cytotoxicity against human RPMI8226 cells after 24 to 48 hrs by CellTiter-Glo assay; format: functional; in short: as §2
RPMI-8226 [8] = assay: Cytotoxicity against human RPMI8226 cells assessed as reduction in cell viability at 10 uM after 2 to 48 hrs by CellTiter-Glo assay; format: functional, cell-based; in short: as §1
[9] = target: T1, Proteasome Macropain subunit MB1; assay: Inhibition of chymotrypsin-like activity of human 26S proteasome using Z-LLE-MCA as substrate measured for 1 hr in presence of ATPgammaS by fluorescence assay

pIC50 [1]	pIC50 [2]	pIC50 [5]	pIC50 [6]	pIC50 [9]	Molecule	Activity (KMS-11 [3])	CC50 (KMS-11 [4]) [µM]	CC50 (RPMI-8226 [7]) [µM]	Activity (RPMI-8226 [8])
5.34	< 4.40	–	–	–	CC[C@]1(O)C[C@@H]2CN(CCc3c([nH]c4ccccc34)[C@@](C(=O)OC)(c3cc4c(cc3OC)N(C)[C@H]3[C@@](O)(C(=O)OC)[C@H](OC(C)=O)[C@]5(CC)C=CCN6CC[C@]43[C@@H]65)C2)C1 [VINBLASTINE]	–	–	–	–
< 4.40	5.03	5.68	5.68	5.22	CCC(=C(c1ccc(OCCN2CCCCCC2)cc1)c1ccc(OCCN2CCCCCC2)cc1)c1cccc(C(=O)NCC(=O)N[C@@H](CCCNC(=N)N)C(=O)N[C@@H](CCCNC(=N)N)C(=O)N[C@@H](CCCNC(=N)N)C(=O)N[C@@H](CCCNC(=N)N)C(=O)N[C@@H](CCCNC(=N)N)C(=O)N[C@@H](CCCNC(=N)N)C(=O)N[C@@H](CCCNC(=N)N)C(=O)N[C@@H](CCCNC(=N)N)C(=O)NC(C)=O)c1	Tde	4.5	2.7	Active
< 5.10	< 4.40	–	–	–	Ac-RRRRRRRRG-OH	–	–	–	–
6.43	< 4.40	–	–	–	CCC(=C(c1ccc(OCCN2CCCCCC2)cc1)c1ccc(OCCN2CCCCCC2)cc1)c1cccc(CNC(=O)CN[C@@H](CC(C)C)C(=O)N[C@@H](CC(C)C)C(=O)N[C@H](C(=O)N[C@@H](Cc2ccc(O)cc2)C(=O)NC(C)=O)C(C)C)c1	–	–	–	–
5.99	< 4.00	–	4.96	–	CCC(=C(c1ccc(OCCN2CCCCCC2)cc1)c1ccc(OCCN2CCCCCC2)cc1)c1ccccc1	Tde	–	3.6	Active
< 5.10	< 4.40	–	–	–	CCC(=C(c1ccc(OCCN2CCCCCC2)cc1)c1ccc(OCCN2CCCCCC2)cc1)c1cccc(CNC(=O)CN[C@@H](CCCNC(=N)N)C(=O)N[C@@H](CCCNC(=N)N)C(=O)N[C@@H](CCCNC(=N)N)C(=O)N[C@@H](CCCNC(=N)N)C(=O)N[C@@H](CCCNC(=N)N)C(=O)N[C@@H](CCCNC(=N)N)C(=O)NC(C)=O)c1	–	–	–	–
6.05	5.04	–	–	–	CCC(=C(c1ccc(OCCN2CCCCCC2)cc1)c1ccc(OCCN2CCCCCC2)cc1)c1cccc(C(=O)NCC(=O)N[C@@H](CC(C)C)C(=O)N[C@@H](CC(C)C)C(=O)N[C@H](C(=O)N[C@@H](Cc2ccc(O)cc2)C(=O)NCC(=O)NCC(N)=O)C(C)C)c1 (X1-GLLVYGG-NH2)	–	–	–	–
< 5.10	< 4.40	–	–	–	CCC(=C(c1ccc(OCCN2CCCCCC2)cc1)c1ccc(OCCN2CCCCCC2)cc1)c1cccc(CNC(=O)CN[C@@H](CCCNC(=N)N)C(=O)N[C@@H](CCCNC(=N)N)C(=O)N[C@@H](CCCNC(=N)N)C(=O)N[C@@H](CCCNC(=N)N)C(=O)NC(C)=O)c1	–	–	–	–
< 4.30	5.26	5.20	5.24	5.62	CCC(=C(c1ccc(OCCN2CCCCCC2)cc1)c1ccc(OCCN2CCCCCC2)cc1)c1cccc(C(=O)NCC(=O)N[C@@H](CCCNC(=N)N)C(=O)N[C@@H](CCCNC(=N)N)C(=O)N[C@@H](CCCNC(=N)N)C(=O)N[C@@H](CCCNC(=N)N)C(=O)N[C@@H](CCCNC(=N)N)C(=O)N[C@@H](CCCNC(=N)N)C(=O)N[C@@H](CCCNC(=N)N)C(=O)N[C@@H](CCCNC(=N)N)C(N)=O)c1	Tde	7.2	4.3	Active
5.21	4.62	–	–	–	CCC(=C(c1ccc(OCCN2CCCCCC2)cc1)c1ccc(OCCN2CCCCCC2)cc1)c1cccc(C(=O)NCC(=O)N[C@@H](CC(C)C)C(=O)N[C@@H](CC(C)C)C(=O)N[C@@H](CCC(=O)O)C(N)=O)c1	–	–	–	–
< 5.10	< 4.40	–	–	–	CCC(=C(c1ccc(OCCN2CCCCCC2)cc1)c1ccc(OCCN2CCCCCC2)cc1)c1cccc(C(=O)NCC(=O)N[C@@H](CCCNC(=N)N)C(=O)N[C@@H](CCCNC(=N)N)C(=O)N[C@@H](CCCNC(=N)N)C(=O)N[C@@H](CCCNC(=N)N)C(=O)N[C@@H](CCCNC(=N)N)C(=O)N[C@@H](CCCNC(=N)N)C(N)=O)c1	–	–	–	–
6.05	4.59	–	–	–	CCC(=C(c1ccc(OCCN2CCCCCC2)cc1)c1ccc(OCCN2CCCCCC2)cc1)c1cccc(C(=O)NCC(=O)N[C@@H](CC(C)C)C(=O)N[C@@H](CC(C)C)C(=O)N[C@H](C(=O)N[C@@H](Cc2ccc(O)cc2)C(N)=O)C(C)C)c1 (X1-GLLVY-NH2)	–	–	–	–
< 5.10	< 4.40	–	–	–	N=C(N)NCCC[C@H](NC(=O)[C@H](CCCNC(=N)N)NC(=O)[C@H](CCCNC(=N)N)NC(=O)[C@H](CCCNC(=N)N)NC(=O)[C@H](CCCNC(=N)N)NC(=O)[C@H](CCCNC(=N)N)NC(=O)[C@H](CCCNC(=N)N)NC(=O)[C@H](CCCNC(=N)N)NC(=O)CN)C(N)=O	–	–	–	–
5.96	5.30	–	–	–	CCC(=C(c1ccc(OCCN2CCCCCC2)cc1)c1ccc(OCCN2CCCCCC2)cc1)c1cccc(C(=O)NCC(=O)N[C@@H](CC(C)C)C(=O)N[C@@H](CC(C)C)C(=O)N[C@@H](CC(C)C)C(=O)NCC(=O)NCC(=O)NCC(=O)NCC(N)=O)c1 (X1-GLLLGGGG-NH2)	–	–	–	–
< 5.10	< 4.40	–	–	–	CCC(=C(c1ccc(OCCN2CCCCCC2)cc1)c1ccc(OCCN2CCCCCC2)cc1)c1cccc(C(=O)NCC(=O)N[C@@H](CCCNC(=N)N)C(=O)N[C@@H](CCCNC(=N)N)C(=O)N[C@@H](CCCNC(=N)N)C(=O)N[C@@H](CCCNC(=N)N)C(N)=O)c1 (X1-GRRRR-NH2)	–	–	–	–

Source: ChEMBL document CHEMBL4196013, “Ridaifen-F conjugated with cell-penetrating peptides inhibits intracellular proteasome activities and induces drug-resistant cell death” (Eur J Med Chem, 2018)
